# High-throughput results from PubChem.
# RAM inhibit: yeast RAM network inhibition; S. cerevisiae dse1pr::URA3 reporter, 5-FOA growth OD615, 2 d; analog-sensitive cbk1-as2 kinase mutant strain; inhibition, % at 50 µM; 190,000 compounds, 1.8% hits;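 active = inhibition above a set limit, 3 SD over mean compound inhibition, cut at about 8.4% in these data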;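 note: 0% = DMSO-only wells with no growth and 100% = 10 µM 1-NA-PP1 full growth; inhibition rescues growth on 5-FOA so higher OD means more RAM inhibition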
# ABCB1 inh: blocks JC-1 efflux by human ABCB1 transporter | inhibition, % at 6.6 µM | CCRF-Adr cells, flow cytometry | 190,000 compounds, 0.067% hits | P08183; in the data active = inhibition above about 40%;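 note: 0% = vehicle and 100% = reference inhibitor; higher value means more JC-1 retained so stronger ABCB1 efflux block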
# L major viab: reduces viability of Leishmania major promastigotes. resazurin fluorescence viability. inhibition, % at 10 µM. 200,000 compounds, 9% hits. AID 1063; in the data active = inhibition above about 50%;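 note: promastigotes grown with compound for 44 hours at 28 °C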
# WT yeast gro inh: growth inhibition of WT yeast, mitochondrial fusion screen; inhibition, % at 10 µM; mitochondrial fusion phenotypic screen, WT strain; 190,000 compounds, 2.1% hits; AID 1362; in the data active = inhibition above about 58%; tested in S. cerevisiae
# ABCG2 block: human ABCG2 inhibition, ABCB1 as counter-screen | AID 1325 | Q9UNQ0 | inhibition, % at 6.6 µM | IgMXP3 cells, JC-1 efflux, flow cytometry | 190,000 compounds, 0.1% hits;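 active = inhibition above 80%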;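 note: 0% = DMSO and 100% = nicardipine control wells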
#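 Incubation: cells with compound and JC-1, 10 min at 25 °C, rotating, no wash / Test system: IgMXP3 (ABCG2) plus far-red-tagged CCRF-Adr (ABCB1) cells / Compound dosing: one concentration, 6.6 µM final / Also added: JC-1 fluorescent substrate / Evaluation: efflux inhibition in percent versus controls / Detection: flow cytometry, 530 nm JC-1 signal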
# * = called active by the depositor; . = no result given. The list is not random: actives were taken first. Their share in the collection is about 12%.
SMILES,RAM inhibit,ABCB1 inh,L major viab,WT yeast gro inh,ABCG2 block
N#CC1=C(N)C2=CCCC[C@H]2[C@H](c2ccc(Br)cc2)C1(C#N)C#N,2,1,78*,68*,3
Clc1cccc(Nc2nc(-c3cccnc3)cs2)c1,0,1,54*,39,7
CSc1ccc(C(=O)C2CCCN(S(=O)(=O)N(C)C)C2)cc1 (stereo not drawn),10*,1,-2,21,4
COc1ccc(-c2nc(C#N)c(N3CCC(C(N)=O)CC3)o2)cc1,-1,0,6,-7,2
Fc1ccc(-c2nnc(SCc3cccnc3)o2)cc1,1,0,3,-1,3
O=C(Nc1ccc2nc3ccccc3nc2c1)c1ccccc1,3,-1,6,-5,-11
CCN(CC(=O)NC(C)C)C(=O)[C@H](C)NC(=O)c1ccc(Br)cc1,0,0,6,-3,-1
CCOC(=O)c1c(C)[nH]c(C(=O)N/N=C\c2ccccc2Cl)c1C,6,1,16,1,17
CCCC[n+]1ccn(C2=C([O-])c3ccccc3C(=O)/C2=N\S(=O)(=O)c2ccc(Br)cc2)c1,7,-1,35,5,10
COc1ccc(/C(C)=N/NC(=S)Nc2cc(C)ccc2C)cc1,2,0,13,67*,7
CCCC(C)C(=O)Nc1nc(C)c(-c2csc(Nc3ccccc3OC)n2)s1 (stereo not drawn),1,0,96*,2,-1
COc1nc(Nc2ccc([N+](=O)[O-])cc2)nc(NC(C)C)n1,2,1,97*,9,58
CCCC(=O)OCCNc1cc(Sc2nc3ccccc3[nH]2)c2nonc2c1[N+](=O)[O-],3,-1,53*,4,-5
Brc1ccc(OCCCN2CCOCC2)cc1,2,0,95*,8,2
CCOc1ccc2cc(C#N)c(SCC(=O)NC(C)CC)nc2c1 (stereo not drawn),2,1,0,11,5
O=C(CCCC(=O)N(CC(=O)NC1CCCC1)Cc1ccc2c(c1)OCO2)Nc1ccccn1,1,0,-3,-22,2
Cc1cc(C)c(C)c(OCCOCCN2CCOCC2)c1,0,0,55*,-3,1
Cc1ccc(-c2nnn3c2nc(NCCc2ccc(S(N)(=O)=O)cc2)c2ccccc23)cc1,4,-1,73*,0,-11
CSCCC(NS(=O)(=O)c1ccc(Cl)cc1)C(=O)OCC(=O)c1c(C)[nH]c2ccccc12 (stereo not drawn),10*,0,48,11,-3
Cc1ccc(-n2cc(CNCCc3cscn3)c(-c3ccc(F)cc3)n2)cc1,0,3,75*,69*,7
CCOc1ccc(S(=O)(=O)Nc2ccc(C(=O)N/N=C/c3c(C)nn(-c4ccccc4)c3N3CCCC3)cc2)cc1,5,-1,1,10,-5
CC1=NN(C(=O)COc2ccc(C)c(C)c2)C(O)(c2ccccc2)C1 (stereo not drawn),0,0,-2,-1,10
O=C(Nc1ccc(S(=O)(=O)N2CCCCC2)cc1)c1ccc(CN2CCc3ccccc3C2)cc1,-1,1,99*,1,8
C=CCn1c(C)cc(C(=O)COc2ccc(C)nc2[N+](=O)[O-])c1C,0,2,0,-7,32
Cc1ccc(-c2nnn(CC(=O)N(c3ccccc3F)C(C(=O)NCC3CCCO3)c3c[nH]c4ccccc34)n2)cc1 (stereo not drawn),6,5,88*,-1,24
SMILES,RAM inhibit,ABCB1 inh,L major viab,WT yeast gro inh,ABCG2 block
Cc1ccc(-n2nnnc2SCC(=O)Nc2cccc(NC(=O)c3ccco3)c2)cc1C,3,1,66*,-10,2
Cc1noc(C)c1COC(=O)c1cccc(N(C)C)c1,0,1,-8,1,4
N#C/C(=C\c1cccnc1)c1nc2c(s1)CCCC2,2,1,25,-5,8
Cc1c(N=Nc2c(-c3ccc([N+](=O)[O-])cc3)[nH]n(C(N)=S)c2=O)cccc1[N+](=O)[O-],11*,0,65*,23,0
CCCCCCCCCOC(=O)C[n+]1csc(CCO)c1C,3,0,98*,40,2
Cc1[nH]c2ccccc2c1C(c1ccncc1)N1CCC(C)CC1 (stereo not drawn),3,1,30,-4,8
COc1cc(OC)cc(C(=O)NCC(=O)OCC(=O)N2CC(C)CC(C)C2)c1 (stereo not drawn),1,1,-9,0,2
C=CCc1c(C)nc(C)nc1N/N=C/c1ccc([N+](=O)[O-])cc1,1,2,22,5,48
O=C(c1cc2ncccn2n1)N1CCc2c([nH]c3ccccc23)C1c1ccccc1F (stereo not drawn),4,2,56*,28,12
CCOC(=O)N1CCN(CC(O)COc2ccccc2C(C)C)CC1 (stereo not drawn),-1,9,70*,3,7
CCOC(=O)Cc1csc(NC(=O)c2csc3c2CCCC3)n1,5,1,7,54,35
O=C1N=C(N2CCN(c3ccccc3)CC2)S/C1=C\c1cn[nH]c1-c1ccccc1,6,1,52*,-3,12
COc1ccc(NC(=S)Nc2cccc([N+](=O)[O-])c2)cc1,0,0,87*,-8,3
COc1ccc(CNC(=O)c2coc(=O)c3ccccc23)c(OC)c1,2,2,-12,-13,6
Cc1nc2cc(-c3cccc(F)c3)nn2c(C)c1CCC(=O)N1CCN(c2ccccn2)CC1,.,.,.,4,.
O=S(=O)(c1ccccc1)N1N=C(c2ccccc2)CC1c1ccccc1 (stereo not drawn),4,0,15,80*,-2
CCC1C/C(=C\c2cccnc2)C(=O)/C(=C/c2cccnc2)C1 (stereo not drawn),-1,2,100*,64*,7
C=CCn1c(SCc2c(F)cccc2Cl)nnc1-c1ccco1,2,0,3,-10,2
COc1ccc(CCN=C(N)NS(=O)(=O)c2ccc(C)c(C)c2)cc1,0,0,4,-12,5
Cc1ccccc1OCc1nc2ccccc2c(=O)n1/N=C/c1cn[nH]c1-c1ccccc1,6,9,100*,57,16
CC(=O)Nc1cccc(Oc2ncnc3scc(-c4ccc(C)cc4)c23)c1,2,1,2,-4,4
OCC1(Cc2ccccc2C(F)(F)F)CCN(Cc2ccc3c(c2)CCO3)CC1,1,1,90*,16,1
CCOC(=O)N1CCN(CC(O)COc2ccccc2C(C)(C)C)CC1 (stereo not drawn),0,7,0,18,-2
CC(C)(C)C(=O)Nc1ccnc(-c2cccnc2)n1,-1,0,-4,73*,0
COC(=O)CSCC(=O)Nc1nnc(-c2cccc(C)c2)s1,2,0,-4,-9,5
Cc1cccc(-n2ccnc2SCC(=O)N2CCCc3ccccc32)c1C,3,4,60*,37,23
CCNC(=S)NCc1ccco1,1,0,59*,7,7
